How the values were obtained:
U-266 = assay: Antiproliferative activity against human U266 cells after 72 hrs by calcein AM staining based fluorescence assay; assay type: functional; details: U-266, 72 h
In short: (§1)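 Cells treated with three-fold compound dilutions in triplicate for 72 h. Calcein AM added afterwards and live-cell fluorescence read at 485/538 nm (ex/em). GI50, the concentration lethal to 50% of tumour cells, calculated from dose-response curves.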

K562 = assay: Antiproliferative activity against human K562 cells after 72 hrs by calcein AM staining based fluorescence assay; assay type: functional; details: K562, 72 h; in short: as §1
CCRF-CEM = assay: Antiproliferative activity against human CEM cells after 72 hrs by calcein AM staining based fluorescence assay; assay type: functional; in short: as §1
[1] = biological target: T1, Proteasome Macropain subunit MB1 (Homo sapiens, UniProt P28074); assay: Inhibition of chymotrypsin-like activity of 26S proteasome beta 5 subunit in human U266 cells using Suc-LLVY-aminoluciferin as substrate after 1 hr by Proteosome-Glo luminescence assay; assay type: cell-based
T1 sequence (P28074 whole entry): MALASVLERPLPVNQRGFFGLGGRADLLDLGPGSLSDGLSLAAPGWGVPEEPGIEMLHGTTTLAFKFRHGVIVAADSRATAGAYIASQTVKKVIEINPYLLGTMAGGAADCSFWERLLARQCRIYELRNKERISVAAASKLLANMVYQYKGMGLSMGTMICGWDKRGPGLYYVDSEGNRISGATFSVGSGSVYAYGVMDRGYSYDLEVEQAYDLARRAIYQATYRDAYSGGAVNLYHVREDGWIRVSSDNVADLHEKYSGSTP
In short: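 U266 multiple myeloma cells plated at 20,000 cells/well and exposed to varying compound concentrations for 1 h at 37 °C, in duplicate. 26S proteasome activity measured immediately as luciferase-coupled hydrolysis of the β5 substrate Suc-LLVY-aminoluciferin (Proteasome-Glo), read by luminescence. Activity normalised to untreated cells; IC50 derived from dose-response curves.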

[2] = biological target: T2, Proteasome Macropain subunit MB1 (Homo sapiens) (UniProt P28074); assay: Inhibition of chymotrypsin like activity of 26S proteasome beta 5 subunit in human U266 cells assessed as residual activity using N-Suc-LLVY-AMC as substrate at 10 uM preincubated for 1 hr followed by substrate addition and measured after 4 hrs by fluorescence assay relative to control; assay type: cell-based
T2 sequence (whole entry): T1 sequence (P28074 whole entry)

[3] = biological target: Proteasome Macropain subunit (Homo sapiens) (UniProt P49721); assay: Inhibition of trypsin like activity of 26S proteasome beta 2 subunit in human U266 cells assessed as residual activity using […] as substrate at 10 uM preincubated for 1 hr followed by substrate addition and measured after 4 hrs by fluorescence assay relative to control; assay type: cell-based
[4] = biological target: T3, Proteasome component C5 (Homo sapiens) (UniProt P20618); assay: Inhibition of caspase like activity of 26S proteasome beta 1 subunit in human U266 cells assessed as residual activity using […] as substrate at 10 uM preincubated for 1 hr followed by substrate addition and measured after 4 hrs by fluorescence assay relative to control; assay type: cell-based
T3 sequence (whole entry): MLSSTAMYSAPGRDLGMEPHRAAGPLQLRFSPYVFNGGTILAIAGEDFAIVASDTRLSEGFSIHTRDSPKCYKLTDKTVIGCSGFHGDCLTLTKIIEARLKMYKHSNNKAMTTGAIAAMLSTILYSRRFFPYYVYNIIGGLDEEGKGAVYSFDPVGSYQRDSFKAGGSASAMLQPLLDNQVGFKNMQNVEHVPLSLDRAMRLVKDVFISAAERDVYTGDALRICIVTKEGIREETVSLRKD

Proteasome Macropain subunit (Homo sapiens), sequence (P49721 whole entry): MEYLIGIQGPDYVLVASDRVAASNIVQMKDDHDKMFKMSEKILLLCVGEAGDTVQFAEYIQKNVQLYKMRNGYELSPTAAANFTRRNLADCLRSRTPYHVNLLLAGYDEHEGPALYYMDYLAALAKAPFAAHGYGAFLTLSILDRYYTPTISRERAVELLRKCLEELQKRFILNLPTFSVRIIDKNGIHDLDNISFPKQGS

GI50 (K562) [µM]	GI50 (CCRF-CEM) [µM]	IC50 [1] [µM]	Activity [2] [%]	Activity [3] [%]	Activity [4] [%]	Structure (SMILES)	GI50 (U-266) [µM]
50.9	65.2					CON(C)C(=O)[C@H](Cc1ccccc1)NC(=O)c1cc(Cl)ccc1OCc1ccccc1	92.3
> 100	68.2					COC(=O)[C@@H](CC(C)C)NC(=O)[C@H](Cc1ccccc1)NC(=O)[C@H](CC(C)C)NC(=O)c1cc(Cl)ccc1OCc1ccccc1	88.5
55.6	30.6					CON(C)C(=O)[C@H](CC(C)C)NC(=O)[C@H](CC(C)C)NC(=O)[C@H](CC(C)C)NC(=O)c1cc(Cl)ccc1OCc1ccccc1	55.2
79.5	54.2					CON(C)C(=O)C(Cc1ccccc1)NC(=O)[C@H](Cc1ccccc1)NC(=O)c1cc(Cl)ccc1O (stereo partly drawn)	68.7
> 100	51					COC(=O)[C@@H](CC(C)C)NC(=O)[C@H](CC(C)C)NC(=O)[C@H](CC(C)C)NC(=O)c1cc(Cl)ccc1OCc1ccccc1	82
72	48					COC(=O)[C@H](Cc1ccccc1)NC(=O)[C@H](Cc1ccccc1)NC(=O)[C@H](CC(C)C)NC(=O)c1cc(Cl)ccc1OCc1ccccc1	82.1
34.7	35.7					CON(C)C(=O)[C@H](Cc1ccccc1)NC(=O)[C@H](Cc1ccccc1)NC(=O)[C@H](CC(C)C)NC(=O)c1cc(Cl)ccc1OCc1ccccc1	56.3
27.1	15.5	> 1	97.3	78.4	71.5	O=C[C@H](Cc1ccccc1)NC(=O)[C@H](Cc1ccccc1)NC(=O)c1cc(Cl)ccc1OCc1ccccc1	21.7
99.1	55.5					CON(C)C(=O)[C@H](Cc1ccccc1)NC(=O)c1cc(Cl)ccc1O	72.4
33.3	17.7	> 1	70.8	70.2	53	O=C[C@H](Cc1ccccc1)NC(=O)c1cc(Cl)ccc1OCc1ccccc1	63.8
22.5	19.5					CON(C)C(=O)[C@H](Cc1ccccc1)NC(=O)[C@H](CC(C)C)NC(=O)c1cc(Cl)ccc1OCc1ccccc1	81.9
87.5	48.4					COC(=O)[C@H](CC(C)C)NC(=O)[C@H](CC(C)C)NC(=O)[C@H](CC(C)C)NC(=O)c1cc(Cl)ccc1OCc1ccccc1	84.9
0.98	0.58	0.182	18	74.3	35.5	CC(C)C[C@H](NC(=O)c1cc(Cl)ccc1OCc1ccccc1)C(=O)N[C@@H](CC(C)C)C(=O)N[C@@H](C=O)CC(C)C	0.38
70.3	31.4					COC(=O)[C@H](Cc1ccccc1)NC(=O)[C@H](CC(C)C)NC(=O)[C@H](CC(C)C)NC(=O)c1cc(Cl)ccc1OCc1ccccc1	72.2
27.3	10.8					CC(C)C[C@H](NC(=O)c1cc(Cl)ccc1O)C(=O)N[C@@H](Cc1ccccc1)C(=O)N[C@H](CO)Cc1ccccc1	18.9
29.6	28.6					CON(C)C(=O)[C@H](Cc1ccccc1)NC(=O)[C@H](Cc1ccccc1)NC(=O)c1cc(Cl)ccc1OCc1ccccc1	72.1
57.9	27.7	> 1	> 100	81	> 100	CC(C)C[C@H](NC(=O)c1cc(Cl)ccc1O)C(=O)N[C@H](C=O)Cc1ccccc1	64.9
16.3	11	> 1	85.2	85.9	67.8	CC(C)C[C@H](NC(=O)c1cc(Cl)ccc1OCc1ccccc1)C(=O)N[C@H](C=O)Cc1ccccc1	14.8

GI50 (K562) [µM]	GI50 (CCRF-CEM) [µM]	IC50 [1] [µM]	Activity [2] [%]	Activity [3] [%]	Activity [4] [%]	Structure (SMILES)	GI50 (U-266) [µM]
21	16.3	> 1	84.3	88.1	35.3	CC(C)CC(C=O)NC(=O)[C@H](CC(C)C)NC(=O)c1cc(Cl)ccc1OCc1ccccc1 (stereo partly drawn)	37
17.3	15.1	> 1	95	92	39.9	CC(C)CC(C=O)NC(=O)[C@H](Cc1ccccc1)NC(=O)c1cc(Cl)ccc1OCc1ccccc1 (stereo partly drawn)	17.7
22.4	8.45					CC(C)C[C@@H](CO)NC(=O)[C@H](Cc1ccccc1)NC(=O)[C@H](CC(C)C)NC(=O)c1cc(Cl)ccc1O	11.8
30.9	17.2					CON(C)C(=O)[C@H](CC(C)C)NC(=O)[C@H](Cc1ccccc1)NC(=O)[C@H](CC(C)C)NC(=O)c1cc(Cl)ccc1O	32.8
22.2	16.3					CON(C)C(=O)[C@H](Cc1ccccc1)NC(=O)[C@H](Cc1ccccc1)NC(=O)[C@H](CC(C)C)NC(=O)c1cc(Cl)ccc1O	23.1
98.1	63					CON(C)C(=O)[C@H](CC(C)C)NC(=O)[C@H](CC(C)C)NC(=O)c1cc(Cl)ccc1O	69
34	11.5					CON(C)C(=O)[C@@H](CC(C)C)NC(=O)[C@H](CC(C)C)NC(=O)[C@H](CC(C)C)NC(=O)c1cc(Cl)ccc1OCc1ccccc1	23.7
28.9	17.6					CON(C)C(=O)[C@@H](CC(C)C)NC(=O)[C@H](Cc1ccccc1)NC(=O)[C@H](CC(C)C)NC(=O)c1cc(Cl)ccc1OCc1ccccc1	22.6
42.7	45.2					CON(C)C(=O)[C@H](CC(C)C)NC(=O)c1cc(Cl)ccc1OCc1ccccc1	54.1
> 100	58.6					CON(C)C(=O)[C@H](CC(C)C)NC(=O)c1cc(Cl)ccc1O	> 100
90.9	64.1					CON(C)C(=O)[C@H](CC(C)C)NC(=O)[C@H](Cc1ccccc1)NC(=O)c1cc(Cl)ccc1O	71.6
58.5	48.5					COC(=O)[C@H](CC(C)C)NC(=O)[C@H](Cc1ccccc1)NC(=O)[C@H](CC(C)C)NC(=O)c1cc(Cl)ccc1OCc1ccccc1	83.7
93.6	48.2					CON(C)C(=O)[C@H](Cc1ccccc1)NC(=O)[C@H](CC(C)C)NC(=O)c1cc(Cl)ccc1O	79.2
25.8	32.2					CON(C)C(=O)[C@@H](CC(C)C)NC(=O)[C@H](Cc1ccccc1)NC(=O)c1cc(Cl)ccc1OCc1ccccc1	67.4
16.4	19					CON(C)C(=O)[C@H](CC(C)C)NC(=O)[C@H](Cc1ccccc1)NC(=O)[C@H](CC(C)C)NC(=O)c1cc(Cl)ccc1OCc1ccccc1	48.6
33.2	22.2					CON(C)C(=O)[C@H](CC(C)C)NC(=O)[C@H](CC(C)C)NC(=O)c1cc(Cl)ccc1OCc1ccccc1	35.2
44.2	15.1					CON(C)C(=O)[C@H](Cc1ccccc1)NC(=O)[C@H](CC(C)C)NC(=O)[C@H](CC(C)C)NC(=O)c1cc(Cl)ccc1OCc1ccccc1	47.2
